Screening data as filed in PubChem BioAssay.
Compounds with a hit are over-represented: about 1.2% of the library has one in this group of screens.
proCasp7 act: procaspase-7 activators, primary screen, counter-screen for procaspase-3 activator project, biochemical, absorbance, HTS, human; Caspase-7 (Homo sapiens), P55210; recombinant procaspase-7, Ac-DEVD-pNA absorbance 405 nm; D23A/D198A/D206A triple mutant, cannot self-cleave; scale: DMSO 0, 5 µM enzyme 100; activation, % at 8.5 µM; 330,000 tested, 0.093% active; AID 463210, 2010;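 active = percent activation above the screen-wide mean plus 3 SD, cut at about 25% in these data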
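Assay system: Uncleavable procaspase-7 mutant enzyme | Input: 2 µM procaspase-7 mutant as dispensed | Timing: 1 h compound preincubation, 2 h substrate cleavage, 25 °C | Repeats: One well per compound | Control set: DMSO wells as 0%, DMSO with 5 µM added PC-7 as 100% | Technique: Epi-absorbance of released pNA at 405 nm, two timepoints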
procasp3 activ: activators of human procaspase-3 D3A mutant, primary screen, biochemical, absorbance, PC-3 D3A mutant, single concentration. recombinant procaspase-3 D3A, Ac-DEVD-pNA absorbance 405 nm. activation, % at 8.5 µM. AID 463141, 2010. Caspase-3 (Homo sapiens), P42574. 330,000 tested, 0.11% active;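 active = activation above the mean of all tested compounds plus 3 SD, cut at about 21% in these data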
Target sequence (P42574 whole entry D9A/D28A/D175A): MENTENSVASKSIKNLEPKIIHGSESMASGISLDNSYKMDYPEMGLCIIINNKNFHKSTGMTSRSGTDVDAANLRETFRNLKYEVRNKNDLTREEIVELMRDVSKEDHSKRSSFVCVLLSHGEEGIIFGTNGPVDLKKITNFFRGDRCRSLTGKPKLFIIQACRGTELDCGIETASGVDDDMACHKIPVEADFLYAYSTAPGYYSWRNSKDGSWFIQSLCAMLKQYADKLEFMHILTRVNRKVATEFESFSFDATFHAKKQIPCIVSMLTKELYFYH
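Compound: 8.5 µM single point, 0.8% DMSO / Material: Autoprocessing-dead procaspase-3 D3A mutant enzyme / Timing: 1 h preincubation plus 2 h reaction at 25 °C / Medium: Zinc-free HEPES/NaCl buffer with 0.01% Triton X-100 at pH 7.4 / Technique: 405 nm absorbance of p-nitroaniline, reads at 0 and 120 min / Repeats: one well per compound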
PP1 inh: PP1-alpha phosphatase inhibitors, primary screen, counter-screen for PP5 inhibitor project, biochemical, fluorescence, OMFP substrate, single point | Serine/threonine-protein phosphatase PP1-alpha catalytic subunit (Homo sapiens), P62136 | purified PP1alpha | inhibition, % at 6.7 µM | 320,000 tested, 0.9% active;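 active = inhibition above the mean inhibition of all tested compounds plus 3 SD, computed separately for each screening campaign, cut at about 15% in these data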
PP5 inh: PP5 phosphatase inhibitors, primary screen, biochemical, fluorescence; purified PP5c, OMFP substrate fluorescence; inhibition, % at 6.7 µM; 320,000 tested, 0.18% active; AID 1987, 2009;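 active = inhibition above the campaign's mean inhibition across all tested compounds plus 3 SD, cut at about 9.5% in these data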
PP5 inh confirm: PP5 phosphatase inhibitors, confirmation, biochemical, fluorescence, human; shares compounds with PP5 inh; AID 2331, 2010; 460 tested, 22% active; inhibition, % at 6.7 µM; Purified PP5, fluorogenic phosphatase substrate; in the data active = inhibition above about 9.5%
PP1 counter 3x: PP1 phosphatase inhibitors, counter-screen for PP5 inhibitor project, biochemical, fluorescence, triplicate | shares compounds with PP5 inh | PP1 enzyme, fluorescent phosphatase substrate | inhibition, % at 6.7 µM | 460 tested, 4% active; in the data active = inhibition above about 16%
Large screens that a line does not name were inactive (follow-up assays come after a bar, where shown).

N#Cc1c(NC(=O)c2ccccc2Cl)n(Cc2ccccc2)c2nc3ccccc3nc12	PP1 inh 22.3
Cc1ccc(O)c(C(=O)c2cc(C(=O)NCCc3ccccc3)c(=O)n(CCc3ccccc3)c2)c1	PP1 inh 17
O=C(NCCC1=CCCCC1)c1c(O)nc2sccn2c1=O	none
CC(C)(C)N(Cc1ccccc1)C(=O)COC(=O)/C=C/c1ccc2c(c1)OCO2	none
CCc1c(C(=O)NCCc2ccc(OC)c(OC)c2)[nH]c(C)c1C(C)=O	PP5 inh 13 | PP5 inh confirm inactive | PP1 counter 3x inactive
CCCCn1c(=O)c2c(O)cc(=O)oc2c2ccccc21	none
C=CC[C@H](CC(=O)N(CCO)Cc1ccccc1)C(=O)NCCOC(=O)[C@@H](CC=C)CC(=O)OC(C)(C)C	none (no result: PP1 inh, PP5 inh)
COc1cccc(CNC(=O)C2CCN(S(=O)(=O)c3ccccc3)CC2)c1	PP5 inh 12 | PP5 inh confirm inactive | PP1 counter 3x inactive
C=CCN1CC(C(=O)N2CCC(Cc3ccc(Cl)cc3)(C(=O)OCC)CC2)CC1=O (stereo unspecified)	none
Cc1cccc(N2CCN(C(=O)c3ccc4c(c3)OCCO4)CC2)c1C	none
CCN(Cc1cccs1)C(=O)CN1C(=O)NC(c2ccccc2)(c2ccccc2)C1=O	none
COc1ccc(C(=O)NC2CCN(CC(=O)NCc3cccc(OC)c3)CC2)cc1	PP5 inh 12 | PP5 inh confirm inactive | PP1 counter 3x inactive
COC(=O)c1ccc(-n2c(C)cc(C(=O)COC(=O)CC3Sc4ccccc4NC3=O)c2C)cc1 (stereo unspecified)	none
CCOC(=O)C1=C(C)NC(C)=C(C(=O)OCC)C1/C=C/c1ccccc1	none
O=C(Cn1cncc1-c1ccc([N+](=O)[O-])cc1)Nc1cccc2ccccc12	PP1 inh 21.3
CC(C)Cc1nn2c(=O)cc(CSCC(=O)Nc3ccccc3F)nc2s1	none
CCOC(=O)C1=C(C)NC(C)=C(C(=O)OCC)C1c1ccccc1/C=C/C(=O)OC(C)(C)C	proCasp7 act 29.9
O=C1c2ccccc2C(=O)C12OC2c1cccc2ccccc12 (stereo unspecified)	PP5 inh 10 | PP5 inh confirm 35 | PP1 counter 3x 17
Cc1ccc(C(=O)c2ccccc2C(=O)OCC(=O)N2C(C)CCCC2C)cc1 (stereo unspecified)	none
O=C(C[n+]1cc(-c2ccc(Cl)cc2)n2c1CCCCC2)c1ccccc1	none
CSc1nc(N)nc2c1ncn2CC(=O)NCCNc1ccc([N+](=O)[O-])cn1	none (no result: PP1 inh, PP5 inh)
CN(CC(=O)Nc1ccc(F)c(F)c1F)C(=O)C1CCC1	none
O=C(COc1ccc(F)cc1)Nc1cc(S(=O)(=O)N2CCCCC2)ccc1N1CCCCC1	PP1 inh 16
Cc1ccc(/C(O)=C2\C(=O)C(=O)N(C)C2c2ccc(Br)cc2)cc1 (stereo unspecified)	PP5 inh 10 | PP5 inh confirm inactive | PP1 counter 3x inactive
Cc1sc(NC(=O)CSc2nc(O)cc(=O)[nH]2)nc1-c1ccccc1	none
Cc1cc(C(=O)COC(=O)CC2Sc3ccccc3NC2=O)c(C)n1-c1ccc(Br)cc1 (stereo unspecified)	PP1 inh 17
COc1ccc(/C=C/C(=O)NC(=S)NNC(=O)c2cccs2)cc1	PP1 inh 17
O=C(Nc1ccccc1)Nc1cccc(NC(=O)Nc2ccccc2)c1F	PP1 inh 16.0
CCCn1c(N)c(N(CCOC)C(=O)c2ccc(N(C)S(=O)(=O)c3ccc(C)cc3)cc2)c(=O)[nH]c1=O	none
COc1cccc(-c2nnc3sc(-c4ccccc4)nn23)c1	none
